Measured values published in ChEMBL document CHEMBL3045292, “Synthesis and herbicidal activity of 2-(7-fluoro-3-oxo- 3,4-dihydro-2H-benzo[b][1,4]oxazin-6-yl)isoindoline-1,3-diones” (J Agric Food Chem, 2005).

Key:
[1] = test system: Digitaria sanguinalis; experiment: Herbicidal activity against crabgrass Digitaria sanguinalis(hairy crabgrass) assessed as weed growth inhibition at 75 g/ha pre-emergence treatment […]; format: functional; settings: read-out: GI
Outline: (§1)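 Pot-grown plants in the greenhouse, in clay soil (pH 6.5, 1.6% organic matter, 37.3% clay, CEC 12.1 cmol/kg). Compound was made up as a 100 g/L emulsified concentrate (DMF, Tween-80), diluted in water and sprayed at 75 g ai/ha. Pre-emergence spraying was 24 h after sowing; post-emergence at two-leaf (dicots) or one-leaf (monocots) stage. Untreated and DMF controls. Percent growth inhibition scored visually 15 days post-treatment.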

[2] = test system: Setaria viridis; experiment: Herbicidal activity against Setaria viridis (green foxtail) assessed as weed growth inhibition at 75 g/ha pre-emergence treatment […]; format: functional; settings: read-out: GI; outline: as §1
[3] = test system: Chenopodium album; experiment: Herbicidal activity against fat hen Chenopodium album assessed as weed growth inhibition at 75 g/ha pre-emergence treatment […]; format: functional; settings: read-out: GI; outline: as §1
[4] = test system: Chenopodium album; experiment: Herbicidal activity against fat hen Chenopodium album assessed as weed growth inhibition at 75 g/ha post-emergence treatment […]; format: functional; settings: read-out: GI; outline: as §1
[5] = test system: Amaranthus blitum; experiment: Herbicidal activity against Amaranthus blitum assessed as weed growth inhibition at 75 g/ha pre-emergence treatment […]; format: functional; settings: read-out: GI; outline: as §1
[6] = test system: Echinochloa crus-galli; experiment: Herbicidal activity against Echinochloa crus-galli (barnyard grass) (barnyard grass) assessed as weed growth inhibition at 75 g/ha pre-emergence treatment […]; format: functional; settings: read-out: GI; outline: as §1
[7] = test system: Setaria viridis; experiment: Herbicidal activity against Setaria viridis (green foxtail) assessed as weed growth inhibition at 75 g/ha post-emergence treatment […]; format: functional; settings: read-out: GI; outline: as §1
[8] = test system: Abutilon theophrasti; experiment: Herbicidal activity against Abutilon theophrasti (velvetleaf) assessed as weed growth inhibition at post-emergence treatment […]; format: functional, organism-based; outline: as §1
[9] = test system: Digitaria sanguinalis; experiment: Herbicidal activity against crabgrass Digitaria sanguinalis(hairy crabgrass) assessed as weed growth inhibition at post-emergence treatment […]; format: functional, organism-based; outline: as §1
[10] = test system: Echinochloa crus-galli; experiment: Herbicidal activity against Echinochloa crus-galli (barnyard grass) (barnyard grass) assessed as weed growth inhibition at 75 g/ha post-emergence treatment […]; format: functional; settings: read-out: GI; outline: as §1
[11] = test system: Digitaria sanguinalis; experiment: Herbicidal activity against crabgrass Digitaria sanguinalis(hairy crabgrass) assessed as weed growth inhibition at 75 g/ha post-emergence treatment […]; format: functional; settings: read-out: GI; outline: as §1
[12] = test system: Abutilon theophrasti; experiment: Herbicidal activity against Abutilon theophrasti (velvetleaf) assessed as weed growth inhibition at 75 g/ha post-emergence treatment […]; format: functional; settings: read-out: GI; outline: as §1
[13] = test system: Amaranthus blitum; experiment: Herbicidal activity against Amaranthus blitum assessed as weed growth inhibition at 75 g/ha post-emergence treatment […]; format: functional; settings: read-out: GI; outline: as §1
[14] = test system: Abutilon theophrasti; experiment: Herbicidal activity against Abutilon theophrasti (velvetleaf) assessed as weed growth inhibition at 75 g/ha pre-emergence treatment […]; format: functional; settings: read-out: GI; outline: as §1

Compound O=C1COc2cc(F)c(N3C(=O)c4cccc(F)c4C3=O)cc2N1CC#CI has an inhibition of growth at 75 g/ha [1] of less than 50%, an inhibition of growth at 75 g/ha [2] of less than 50% and an inhibition of growth at 75 g/ha [3] greater than 80%. It also gave an inhibition of growth at 75 g/ha [4] greater than 80%, an inhibition of growth at 75 g/ha [5] greater than 80% and an inhibition of growth at 75 g/ha [6] of less than 50%. The inhibition of growth at 75 g/ha [7] was greater than 80%, the IC50 [8] was 7.2 g/ha and the IC50 [9] was 40 g/ha. It also gave an inhibition of growth at 75 g/ha [10] greater than 80%, an inhibition of growth at 75 g/ha [11] greater than 80% and an inhibition of growth at 75 g/ha [12] greater than 80%. It also gave an inhibition of growth at 75 g/ha [13] greater than 80% and an inhibition of growth at 75 g/ha [14] greater than 80%.
Work on C#CCN1C(=O)C(C)Oc2cc(F)c(N3C(=O)c4ccccc4C3=O)cc21 (stereo not drawn) yielded an inhibition of growth at 75 g/ha [1] of less than 50%, an inhibition of growth at 75 g/ha [2] of less than 50% and an inhibition of growth at 75 g/ha [3] greater than 80%. For the same compound, the inhibition of growth at 75 g/ha [4] was greater than 80%, the inhibition of growth at 75 g/ha [5] was greater than 80% and the inhibition of growth at 75 g/ha [6] was less than 50%. The inhibition of growth at 75 g/ha [7] was less than 50%, the IC50 [8] was 7.5 g/ha and the IC50 [9] was 161 g/ha. The inhibition of growth at 75 g/ha [10] was less than 50%, the inhibition of growth at 75 g/ha [11] was less than 50% and the inhibition of growth at 75 g/ha [12] was greater than 80%. The inhibition of growth at 75 g/ha [13] was greater than 80% and the inhibition of growth at 75 g/ha [14] was greater than 80%.
CC1Oc2cc(F)c(N3C(=O)c4ccccc4C3=O)cc2N(CC#CI)C1=O (stereo not drawn) was tested, and the inhibition of growth at 75 g/ha [1] was greater than 80%, the inhibition of growth at 75 g/ha [2] was greater than 80% and the inhibition of growth at 75 g/ha [3] was greater than 80%. For the same compound, the inhibition of growth at 75 g/ha [4] was greater than 80%, the inhibition of growth at 75 g/ha [5] was greater than 80% and the inhibition of growth at 75 g/ha [6] was greater than 80%. It also gave an inhibition of growth at 75 g/ha [7] of less than 50%, an IC50 [8] of 7.4 g/ha and an IC50 [9] of 60 g/ha. It also gave an inhibition of growth at 75 g/ha [10] of less than 50%, an inhibition of growth at 75 g/ha [11] of 50% and an inhibition of growth at 75 g/ha [12] greater than 80%. The inhibition of growth at 75 g/ha [13] was greater than 80% and the inhibition of growth at 75 g/ha [14] was greater than 80%.
Compound CC1Oc2cc(F)c(N3C(=O)c4cccc(F)c4C3=O)cc2N(CC#CI)C1=O (stereo not drawn) has an inhibition of growth at 75 g/ha [1] of less than 50%, an inhibition of growth at 75 g/ha [2] of less than 50% and an inhibition of growth at 75 g/ha [3] greater than 80%. For the same compound, the inhibition of growth at 75 g/ha [4] was greater than 80%, the inhibition of growth at 75 g/ha [5] was greater than 80% and the inhibition of growth at 75 g/ha [6] was less than 50%. The inhibition of growth at 75 g/ha [7] was less than 50%, the IC50 [8] was 7.5 g/ha and the IC50 [9] was 238 g/ha. For the same compound, the inhibition of growth at 75 g/ha [10] was less than 50%, the inhibition of growth at 75 g/ha [11] was less than 50% and the inhibition of growth at 75 g/ha [12] was greater than 80%. For the same compound, the inhibition of growth at 75 g/ha [13] was greater than 80% and the inhibition of growth at 75 g/ha [14] was greater than 80%.
Cc1ccc2c(c1)C(=O)N(c1cc3c(cc1F)OC(C)C(=O)N3CC#CI)C2=O (stereo not drawn) gave an inhibition of growth at 75 g/ha [1] of less than 50%, an inhibition of growth at 75 g/ha [2] of less than 50% and an inhibition of growth at 75 g/ha [3] greater than 80%. It also gave an inhibition of growth at 75 g/ha [4] greater than 80%, an inhibition of growth at 75 g/ha [5] greater than 80% and an inhibition of growth at 75 g/ha [6] of less than 50%. The inhibition of growth at 75 g/ha [7] was less than 50%, the IC50 [8] was 30 g/ha and the IC50 [9] was greater than 1800 g/ha. The inhibition of growth at 75 g/ha [10] was less than 50%, the inhibition of growth at 75 g/ha [11] was less than 50% and the inhibition of growth at 75 g/ha [12] was greater than 80%. It also gave an inhibition of growth at 75 g/ha [13] greater than 80% and an inhibition of growth at 75 g/ha [14] greater than 80%.
O=C1COc2cc(F)c(N3C(=O)C4=C(CCCC4)C3=O)cc2N1CC#CI gave an inhibition of growth at 75 g/ha [1] greater than 80%, an inhibition of growth at 75 g/ha [2] greater than 80% and an inhibition of growth at 75 g/ha [3] greater than 80%. For the same compound, the inhibition of growth at 75 g/ha [4] was greater than 80%, the inhibition of growth at 75 g/ha [5] was greater than 80% and the inhibition of growth at 75 g/ha [6] was greater than 80%. For the same compound, the inhibition of growth at 75 g/ha [7] was greater than 80%, the IC50 [8] was 2.3 g/ha and the IC50 [9] was 3.8 g/ha. The inhibition of growth at 75 g/ha [10] was greater than 80%, the inhibition of growth at 75 g/ha [11] was greater than 80% and the inhibition of growth at 75 g/ha [12] was greater than 80%. The inhibition of growth at 75 g/ha [13] was greater than 80% and the inhibition of growth at 75 g/ha [14] was greater than 80%.
O=C1COc2cc(F)c(N3C(=O)c4ccccc4C3=O)cc2N1CC#CBr gave an inhibition of growth at 75 g/ha [1] of less than 50%, an inhibition of growth at 75 g/ha [2] of less than 50% and an inhibition of growth at 75 g/ha [3] of less than 50%. For the same compound, the inhibition of growth at 75 g/ha [4] was less than 50%, the inhibition of growth at 75 g/ha [5] was less than 50% and the inhibition of growth at 75 g/ha [6] was less than 50%. It also gave an inhibition of growth at 75 g/ha [7] of less than 50%, an IC50 [8] of 121 g/ha and an IC50 [9] of 314 g/ha. It also gave an inhibition of growth at 75 g/ha [10] of less than 50%, an inhibition of growth at 75 g/ha [11] of less than 50% and an inhibition of growth at 75 g/ha [12] of less than 50%. For the same compound, the inhibition of growth at 75 g/ha [13] was less than 50% and the inhibition of growth at 75 g/ha [14] was less than 50%.
